Where two headings read alike, the source gives them in different places.

What is called IC50 is the midpoint of a concentration-inhibition curve.

Data set [1] has as its system Saccharomyces cerevisiae P23. Description: Membrane permeabilization assay. The class given is cell-based. Conditions: S. cerevisiae, 5 and 10 μM. In short, it runs like this: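 S. cerevisiae P23 was grown aerobically in YEPG at 30 °C to mid-log phase (OD450 about 0.5). Cells were harvested, washed and resuspended to OD450 about 0.2 in 0.15 M citrate–phosphate buffer, pH 6.0, with 0.5% glucose and 10 μM propidium iodide. Test compound was added at 1, 5 or 10 μM final. PI uptake was followed as fluorescence (ex 515/em 620) at 25 °C. Controls: 10 μM melittin (positive) and buffer (baseline). Two sets of experiments, with no background subtraction.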

Data set [2] has as its system HeLa cells. Nature of the data set: Recovery experiments. The class given is cell-based, human. Conditions: 5 and 10 μM, exposure 1–8 h, then 48 h recovery, MTT.
The subject of data set [3] is Alternaria alternata (BCC020_0609). Nature of the data set: Antifungal activity, broth two-fold microdilution. The class given is cell-based. The following applies: 30 °C, 48 h, tested 75 to 0.036 μM; NA = no activity at 75 μM. In short, it runs like this:
(§1)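 Two-fold broth microdilution per CLSI M100-S20. Compounds were serially diluted from 75 to 0.036 μM in Mueller Hinton broth with 2% glucose. Inoculum from an overnight culture, about 5 × 10^5 CFU mL−1 final. Incubated aerobically at 30 °C for 48 h. Solvent control: medium with 50% DMSO in methanol. Fluconazole (32 to 0.0625 μg mL−1) served as positive control. MIC was the lowest concentration showing some growth inhibition. Triplicate.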
For orientation: In broth dilution the organism is exposed to a series of concentrations in liquid medium.

Data set [4] has as its system Aspergillus fumigatus (BCC020_2845). Nature of the data set: Antifungal activity, broth two-fold microdilution. Conditions: 30 °C, 48 h, tested 75 to 0.036 μM; NA = no activity at 75 μM. The class given is cell-based. In short, it runs like this:
as §1

The subject of data set [5] is HeLa cells. Description: Cellular morphology by light microscopy. The class given is cell-based, human. The following applies: 48 h of exposure, concentrations from 2.5 to 20 μM. The method in brief: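 HeLa cells in RPMI were seeded at 5 × 10^3 cells per well on poly-D-lysine-coated glass-bottom imaging plates. Next day they were treated with 20, 5 or […] μM test compound. Live-cell imaging used an inverted microscope with an incubation chamber supplied with 5% CO2 and a 100× oil objective. Images were taken after 48 h of treatment.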

Data set [6] can be described thus: Lipid bilayer experiments. The following applies: planar DOPC/DOPE membranes, 50 mV. The method in brief:
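Black lipid bilayers were painted from 3% (w/v) DOPC/DOPE 2:1 (w/w) in n-decane/butanol 9:1 across a 0.5 mm aperture. Both compartments held 10 mM Tris, 1 M KCl, pH 7.4, at 25 °C. Test compound (5 or 10 μM) was added to the cis side. Current was recorded with Ag/AgCl electrodes at 50 mV, cis positive, with traces of 120 s.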

Data set [7] deals with HeLa cells. Description: Cytotoxicity testing using MTT, dose–response. The class given is cell-based, human. In short, it runs like this: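 HeLa cells grown in RPMI 1640 with 10% FBS, 2 mM L-glutamine and 1% antibiotics at 37 °C, 5% CO2. Seeded at 10 × 10^3 cells per well and left to adhere overnight. The whole medium was replaced with test compound in medium for 48 h. MTT (4 mg mL−1 in PBS) was added for 4 h, then cells were centrifuged and formazan dissolved in DMSO. Absorbance at 590/640 nm. Viability given as percent of untreated control.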

Data set [8] has as its system HeLa cells. Nature of the data set: Membrane damage by LDH leakage. The class given is cell-based, human. In short, it runs like this: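 HeLa cells were seeded at 1 × 10^4 per well. At 30 min, 45 min, 1, 2, 3 and 6 h after treatment, LDH release was measured with the CytoTOX One membrane-integrity kit. Lysis solution gave maximum leakage. Fluorescence (ex 560/em 590) was expressed as percent of maximum LDH leakage.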
A general note: LDH in the medium is a marker of cell lysis.

Data set [9] concerns HeLa cells. Conditions: read-out: IC50 cytotoxicity against HeLa cells; HeLa cells ref 40; cited from earlier work.

Regarding minutissamide A [Compound 1], the “membrane permeabilization, PI entry into yeast cells (in words)” value in data set [1] is reported as “No membrane disruption was detectable”. The “cell viability after compound washout and recovery (in words)” value with HeLa cells [2] is on record as “easily tolerated by the cells for the first two hours”. Moreover, the “MIC A. alternata” value in data set [3] came to 75 µM. Further, the “MIC A. fumigatus” value in [4] worked out at 37.5 µM. Moreover, the “cellular morphology (in words)” value in the data set on HeLa cells [5] is “cell shrinkage and membrane rupture”. In [6] (5 μM), the “pore-forming activity / membrane permeabilization (in words)” value was “almost completely inactive”. Also, the “typical transmembrane electrical current” value in data set [6] (10 μM) is reported as “about 10 pA”. The “reduction of cell viability / inhibition” value with HeLa cells [7] (MTT, 48 h, at higher concentrations (5–20 μM)) came to 70%. Also, in the data set with HeLa cells [7] (read-out: IC50 against HeLa cells (MTT assay), 48 h treatment), the half-maximal inhibitory concentration (IC50) amounted to 2800 nM. Moreover, in the data set on HeLa cells [8] (early time points up to 2 h), the “LDH leakage (in words)” value was “No LDH leakage”. Further, the “LDH accumulated in the medium, % of positive control” value in the data set on HeLa cells [8] (only after 3 h) was “up to 30%”.
In the case of Iturin A, in the data set on HeLa cells [9], the 50% inhibitory concentration (IC50) is 1730 nM.

These data come from article PMC9041360 (RSC Advances, 2021).
